Assay [1] deals with T1, Growth hormone-releasing hormone receptor (Rattus norvegicus) (UniProt Q02644).
T1 sequence (whole entry): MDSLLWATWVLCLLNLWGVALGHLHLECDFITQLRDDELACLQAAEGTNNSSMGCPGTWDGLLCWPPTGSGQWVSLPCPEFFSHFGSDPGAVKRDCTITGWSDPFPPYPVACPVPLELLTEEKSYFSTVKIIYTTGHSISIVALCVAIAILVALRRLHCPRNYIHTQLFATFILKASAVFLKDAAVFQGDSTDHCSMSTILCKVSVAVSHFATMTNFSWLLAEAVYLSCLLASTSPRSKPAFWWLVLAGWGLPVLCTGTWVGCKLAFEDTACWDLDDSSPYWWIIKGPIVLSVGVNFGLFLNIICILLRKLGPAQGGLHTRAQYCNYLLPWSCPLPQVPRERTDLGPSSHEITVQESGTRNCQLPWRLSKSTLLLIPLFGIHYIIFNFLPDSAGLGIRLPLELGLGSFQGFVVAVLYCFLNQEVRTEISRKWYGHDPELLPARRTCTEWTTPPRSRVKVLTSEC
The experiment in a line: Tested for the potency of growth hormone (GRF) on subcutaneous administration in anesthetized male Charles River rats. It is filed as functional, organism-based. The gist of the method:
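Pentobarbital-anesthetized male rats (175-275 g), six to nine per group, received two subcutaneous doses of analogue or of reference GRF(1-29)NH2, in 0.5 mL, 30 min after anesthesia. Plasma GH measured by RIA 15 min later. Potency with 95% confidence limits calculated from a four-point assay design by the Pugsley method.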

The species named for assay [2] is Rattus norvegicus. The experiment in a line: In vitro rat pituitary cell growth hormone response to the compound was obtained. In kind it is functional, Pituitary gland cell.
For assay [3], the target named is T1, Growth hormone-releasing hormone receptor (Rattus norvegicus). As to the kind of experiment: Effect on growth hormone release(GRF) was determined in nembutal-anesthetized rat, at dose of 100 ug/100 g body weight. In kind it is functional. In short, it runs like this: (§1)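 Male Charles River rats (175-275 g), anesthetized with sodium pentobarbital 6 mg/100 g body weight. Six to nine per group. Peptide or saline given subcutaneously in 0.5 mL, 30 min after anesthetic. Jugular vein blood taken 15 min post-injection. Plasma GH measured by radioimmunoassay and reported as ng/mL, mean ± SEM.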

Assay [4] shares this target. The experiment in a line: Effect on growth hormone release(GRF) was determined in nembutal-anesthetized rat, at dose of 10 ug/100 g body weight. It is filed as functional. The gist of the method: as §1
For assay [5] the target is unchanged. As to the kind of experiment: In vitro rat pituitary cell growth hormone response was obtained. It is filed as functional, cell-based. As to conditions: Pituitary gland cell.
Assay [6] has as its system Rattus norvegicus. As to the kind of experiment: Effect on growth hormone release(GRF) was determined in nembutal-anesthetized rat, at dose of 50 ug/100 g body weight. In kind it is functional, organism-based. In short, it runs like this: as §1
Assay [7] relates to Rattus norvegicus. As to the kind of experiment: Effect on growth hormone release(GRF) was determined in nembutal-anesthetized rat, at dose of 20 ug/100 g body weight. In kind it is functional, organism-based. In short, it runs like this:
as §1

Values joined by “and” are separate entries in the source; they are usually repeats but may differ in a detail not shown here. Identical values can stand only once.

Take `CC[C@H](C)[C@H](NC(=O)[C@H](C)NC(=O)[C@H](CC(=O)O)NC(=O)[C@H](C)NC(=O)[C@H](Cc1ccc(O)cc1)NC(C)=O)C(=O)N[C@@H](Cc1ccccc1)C(=O)N[C@H](C(=O)N[C@@H](CC(N)=O)C(=O)N[C@@H](CO)C(=O)N[C@@H](Cc1ccc(O)cc1)C(=O)N[C@@H](CCCN=C(N)N)C(=O)N[C@@H](CCCCN)C(=O)N[C@H](C(=O)N[C@@H](CC(C)C)C(=O)NCC(=O)N[C@@H](CCC(N)=O)C(=O)N[C@@H](CC(C)C)C(=O)N[C@@H](CO)C(=O)N[C@@H](C)C(=O)N[C@@H](CCCN=C(N)N)C(=O)N[C@@H](CCCCN)C(=O)N[C@@H](CC(C)C)C(=O)N[C@@H](CC(C)C)C(=O)N[C@@H](CCC(N)=O)C(=O)N[C@@H](CC(=O)O)C(=O)N[C@H](C(=O)N[C@@H](CCSC)C(=O)N[C@@H](CO)C(=O)N[C@@H](CCCN=C(N)N)C(N)=O)[C@@H](C)CC)C(C)C)[C@@H](C)O`: the Potency in assay [1] worked out at 1200%; in the assay listed under Rattus norvegicus [2], 240%.
Take `CC[C@H](C)[C@H](NC(=O)[C@H](C)NC(=O)[C@H](CC(=O)O)NC(=O)[C@@H](C)N(C)C(=O)[C@@H](N)Cc1ccc(O)cc1)C(=O)N[C@@H](Cc1ccccc1)C(=O)N[C@H](C(=O)N[C@H](CC(N)=O)C(=O)N[C@@H](CO)C(=O)N[C@@H](Cc1ccc(O)cc1)C(=O)N[C@@H](CCCN=C(N)N)C(=O)N[C@@H](CCCCN)C(=O)N[C@H](C(=O)N[C@@H](CC(C)C)C(=O)NCC(=O)N[C@@H](CCC(N)=O)C(=O)N[C@@H](CC(C)C)C(=O)N[C@@H](CO)C(=O)N[C@@H](C)C(=O)N[C@@H](CCCN=C(N)N)C(=O)N[C@@H](CCCCN)C(=O)N[C@@H](CC(C)C)C(N)=O)C(C)C)[C@@H](C)O`: the Plasma GH release was 385 ng/mL in assay [3] and 512 ng/mL in assay [4]. Besides, in assay [1], the Potency is under 5%.
In the case of `CC[C@H](C)[C@H](NC(=O)[C@H](C)NC(=O)[C@@H](CC(=O)O)NC(=O)[C@@H](C)NC(=O)[C@@H](N)Cc1ccc(O)cc1)C(=O)N[C@@H](Cc1ccccc1)C(=O)N[C@H](C(=O)N[C@H](CC(N)=O)C(=O)N[C@@H](CO)C(=O)N[C@@H](Cc1ccc(O)cc1)C(=O)N[C@@H](CCCN=C(N)N)C(=O)N[C@@H](CCCCN)C(=O)N[C@H](C(=O)N[C@@H](CC(C)C)C(=O)NCC(=O)N[C@@H](CCC(N)=O)C(=O)N[C@@H](CC(C)C)C(=O)N[C@@H](CO)C(=O)N[C@@H](C)C(=O)N[C@@H](CCCN=C(N)N)C(=O)N[C@@H](CCCCN)C(=O)N[C@@H](CC(C)C)C(N)=O)C(C)C)[C@@H](C)O`, the Plasma GH release in assay [3] was 340 ng/mL; in assay [4] it was 314 ng/mL. The Potency in assay [1] was under 5%.
In turn, `CC[C@H](C)[C@H](NC(=O)[C@H](C)NC(=O)[C@H](CC(=O)O)NC(=O)[C@@H](C)NC(=O)[C@@H](N)Cc1ccc(O)cc1)C(=O)N[C@@H](Cc1ccccc1)C(=O)N[C@H](C(=O)N[C@H](CC(N)=O)C(=O)N[C@@H](CO)C(=O)N[C@@H](Cc1ccc(O)cc1)C(=O)N[C@@H](CCCN=C(N)N)C(=O)N[C@@H](CCCCN)C(=O)N[C@H](C(=O)N[C@@H](CC(C)C)C(=O)NCC(=O)N[C@@H](CCC(N)=O)C(=O)N[C@@H](CC(C)C)C(=O)N[C@@H](CO)C(=O)N[C@@H](C)C(=O)N[C@@H](CCCN=C(N)N)C(=O)N[C@@H](CCCCN)C(=O)N[C@@H](CC(C)C)C(N)=O)C(C)C)[C@@H](C)O` registered a Potency in assay [1] of under 5%. Besides, in assay [4], the Plasma GH release is 417 ng/mL and 305 ng/mL.
`CC[C@H](C)[C@H](NC(=O)[C@H](C)NC(=O)[C@@H](CC(=O)O)NC(=O)[C@H](C)NC(=O)[C@@H](N)Cc1ccc(O)cc1)C(=O)N[C@@H](Cc1ccccc1)C(=O)N[C@H](C(=O)N[C@H](CC(N)=O)C(=O)N[C@@H](CO)C(=O)N[C@@H](Cc1ccc(O)cc1)C(=O)N[C@@H](CCCN=C(N)N)C(=O)N[C@@H](CCCCN)C(=O)N[C@H](C(=O)N[C@@H](CC(C)C)C(=O)NCC(=O)N[C@@H](CCC(N)=O)C(=O)N[C@@H](CC(C)C)C(=O)N[C@@H](CO)C(=O)N[C@@H](C)C(=O)N[C@@H](CCCN=C(N)N)C(=O)N[C@@H](CCCCN)C(=O)N[C@@H](CC(C)C)C(N)=O)C(C)C)[C@@H](C)O`: the values for the Plasma GH release in assay [3] and in assay [4] were 401 ng/mL and 498 ng/mL, respectively. In assay [1], this compound returned a Potency of under 5%.
With `CC[C@H](C)[C@H](NC(=O)[C@H](C)NC(=O)[C@H](CC(=O)O)NC(=O)[C@H](C)NC(=O)[C@@H](N)Cc1ccc(O)cc1)C(=O)N[C@@H](Cc1ccccc1)C(=O)N[C@H](C(=O)N[C@@H](CC(N)=O)C(=O)N[C@@H](CO)C(=O)N[C@@H](Cc1ccc(O)cc1)C(=O)N[C@@H](CCCN=C(N)N)C(=O)N[C@@H](CCCCN)C(=O)N[C@H](C(=O)N[C@@H](CC(C)C)C(=O)NCC(=O)N[C@@H](CCC(N)=O)C(=O)N[C@@H](CC(C)C)C(=O)N[C@@H](CO)C(=O)N[C@@H](C)C(=O)N[C@@H](CCCN=C(N)N)C(=O)N[C@@H](CCCCN)C(=O)N[C@@H](CC(C)C)C(=O)N[C@@H](CC(C)C)C(=O)N[C@@H](CCC(N)=O)C(N)=O)C(C)C)[C@@H](C)O`, the values for the Potency in assay [5] and in assay [1] were 0.008% and under 1%, respectively.
`CC[C@H](C)[C@H](NC(=O)[C@H](C)NC(=O)[C@H](CC(=O)O)NC(=O)[C@H](C)NC(=O)[C@@H](N)Cc1ccc(O)cc1)C(=O)N[C@@H](Cc1ccccc1)C(=O)N[C@H](C(=O)N[C@H](CC(N)=O)C(=O)N[C@@H](CO)C(=O)N[C@@H](Cc1ccc(O)cc1)C(=O)N[C@@H](CCCN=C(N)N)C(=O)N[C@@H](CCCCN)C(=O)N[C@H](C(=O)N[C@@H](CC(C)C)C(=O)NCC(=O)N[C@@H](CCC(N)=O)C(=O)N[C@@H](CC(C)C)C(=O)N[C@@H](CO)C(=O)N[C@@H](C)C(=O)N[C@@H](CCCN=C(N)N)C(=O)N[C@@H](CCCCN)C(=O)N[C@@H](CC(C)C)C(=O)N[C@@H](CC(C)C)C(=O)N[C@@H](CCC(N)=O)C(=O)N[C@@H](CC(=O)O)C(=O)N[C@H](C(=O)N[C@@H](CCSC)C(=O)N[C@@H](CO)C(=O)N[C@@H](CCCN=C(N)N)C(N)=O)[C@@H](C)CC)C(C)C)[C@@H](C)O` had a Potency in assay [1] of 220%.
Turning to Ac-YADAIFTNSYRKVLGQLSARKLLQDIL-NH2, the values for the Plasma GH release with Rattus norvegicus [6] and with Rattus norvegicus [7] were 2730 ng/mL and 1270 ng/mL, respectively. The Potency in assay [1] amounted to 54%.
Consider `CC[C@H](C)[C@H](NC(=O)[C@H](C)NC(=O)[C@H](CC(=O)O)NC(=O)[C@H](C)NC(=O)[C@@H](N)Cc1ccc(O)cc1)C(=O)N[C@@H](Cc1ccccc1)C(=O)N[C@H](C(=O)N[C@H](CC(N)=O)C(=O)N[C@@H](CO)C(=O)N[C@@H](Cc1ccc(O)cc1)C(=O)N[C@@H](CCCN=C(N)N)C(=O)N[C@@H](CCCCN)C(=O)N[C@H](C(=O)N[C@@H](CC(C)C)C(=O)NCC(=O)N[C@@H](CCC(N)=O)C(=O)N[C@@H](CC(C)C)C(=O)N[C@@H](CO)C(=O)N[C@@H](C)C(=O)N[C@@H](CCCN=C(N)N)C(=O)N[C@@H](CCCCN)C(=O)N[C@@H](CC(C)C)C(=O)N[C@@H](CC(C)C)C(=O)N[C@@H](CCC(N)=O)C(=O)N[C@@H](CC(=O)O)C(=O)N[C@H](C(=O)N[C@@H](CC(C)C)C(N)=O)[C@@H](C)CC)C(C)C)[C@@H](C)O`, for which the Potency in assay [5] was found to be 25%; in assay [1] it was 53%. Moreover, the figures for the Plasma GH release in the assay with Rattus norvegicus [6] and with Rattus norvegicus [7] were 2370 ng/mL and 1550 ng/mL, respectively.
As to `CC[C@H](C)[C@H](NC(=O)C(CC(=O)O)NC(=O)[C@H](CCC(N)=O)NC(=O)[C@H](CC(C)C)NC(=O)[C@H](CC(C)C)NC(=O)[C@H](CCCCN)NC(=O)[C@H](CCCN=C(N)N)NC(=O)[C@H](C)NC(=O)[C@H](CO)NC(=O)[C@H](CC(C)C)NC(=O)[C@H](CCC(N)=O)NC(=O)CNC(=O)[C@H](CC(C)C)NC(=O)[C@@H](NC(=O)[C@H](CCCCN)NC(=O)[C@H](CCCN=C(N)N)NC(=O)[C@H](Cc1ccc(O)cc1)NC(=O)[C@H](CO)NC(=O)[C@H](CC(N)=O)NC(=O)[C@@H](NC(=O)[C@H](Cc1ccccc1)NC(=O)[C@@H](NC(=O)[C@H](C)NC(=O)C(CC(=O)O)NC(=O)[C@@H](C)NC(=O)[C@@H](N)Cc1ccc(O)cc1)[C@@H](C)CC)[C@@H](C)O)C(C)C)C(=O)N[C@@H](CCSC)C(=O)N[C@@H](CO)C(=O)N[C@@H](CCCN=C(N)N)C(N)=O` (stereo in doubt), the Potency stood at 670% in assay [1] and 150% in the assay filed under Rattus norvegicus [2].
As to Ac-HADAIFTNSYRKVLGQLSARKLLQ-NH2, the Plasma GH release was 719 ng/mL in assay [3] and 358 ng/mL in assay [4]. This compound also displayed a Potency in assay [1] of under 5%.
In the case of Ac-YADAIFTNSYRKVLGQLSARKLLQ-NH2, the Plasma GH release in assay [3] turned out to be 664 ng/mL; in assay [4], 396 ng/mL. In assay [1], this compound displayed a Potency of under 5%.
